In ChEMBL document CHEMBL1671691 (Antimicrob Agents Chemother, 2010):

Assays:
Influenza A virus [1] = experiment: Antiviral activity against Influenza A virus (A/California/04/2009(H1N1)) infected in MDCK cells from Mill Hill assessed as log reduction in viral titer at 1.6 uM after 24 hrs by immunofluorescent assay; format: functional
Outline: (§1)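 Yield reduction in MDCK-ATCC or MDCK-Mill Hill cells infected at MOI ∼0.01. Adsorption 1 h at 4°C, washed, then DMEM with 2 μg/ml TPCK-trypsin and drug. At 24 h, supernatants were titrated by immunofluorescent focus assay on MDCK cells with anti-NP monoclonals and FITC secondary. Titres as log10 FFU per 100 μl; detection limit <10 FFU. Quadruplicate, mean ± SD.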

Influenza A virus [2] = experiment: Antiviral activity against Influenza A virus (A/California/04/2009(H1N1)) infected in MDCK cells from ATCC assessed as log reduction in viral titer at 1.6 uM after 24 hrs by immunofluorescent assay; format: functional; outline: as §1
Influenza A virus [3] = experiment: Antiviral activity against sInfluenza A virus (A/California/04/2009(H1N1)) infected in MDCK cells from ATCC assessed as log reduction in viral titer at 128 uM after 24 hrs by immunofluorescent assay; format: functional
Outline: (§2)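 MDCK cells (ATCC or Mill Hill) infected with 2009 pandemic H1N1 at MOI ~0.01, 1 h adsorption at 4°C, washed. DMEM with 2 μg/ml TPCK-trypsin plus drug for 24 h at 37°C. Supernatants titrated on MDCK cells by focus formation: methanol/acetic acid fixation, anti-nucleoprotein MAbs, FITC secondary, foci counted. Titre as log10 FFU per 100 μl; detection limit <10 FFU; quadruplicate wells.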

Influenza A virus [4] = experiment: Antiviral activity against sInfluenza A virus (A/California/04/2009(H1N1)) infected in MDCK cells from ATCC assessed as log reduction in viral titer at 4.7 uM after 24 hrs by immunofluorescent assay; format: functional; outline: as §2
Influenza A virus [5] = experiment: Antiviral activity against Influenza A virus (A/Illinois/10/2009(H1N1)) infected in MDCK cells from Mill Hill assessed as log reduction in viral titer at 4.7 uM after 24 hrs by immunofluorescent assay; format: functional; outline: as §1
Influenza A virus [6] = experiment: microbe, parasite or virus in culture; conditions: MDCK, 72 h
Influenza A virus [7] = experiment: Antiviral activity against Influenza A virus (A/Illinois/10/2009(H1N1)) infected in MDCK cells from ATCC assessed as log reduction in viral titer at 4.7 uM after 24 hrs by immunofluorescent assay; format: functional; outline: as §1
Influenza A virus [8] = experiment: microbe, parasite or virus in culture; conditions: (A/Swine/South Dakota/03/2008(H1N1)), MDCK, 72 h
Influenza A virus [9] = experiment: Antiviral activity against sInfluenza A virus (A/Washington/29/2009(H1N1))) infected in MDCK cells from Mill Hill assessed as log reduction in viral titer at 14.2 uM after 24 hrs by immunofluorescent assay; format: functional, Influenza A virus (A/Washington/29/2009(H1N1)); outline: as §2
Influenza A virus [10] = experiment: Antiviral activity against Influenza A virus (A/Mexico/4604/2009(H1N1)) infected in MDCK cells from Mill Hill assessed as log reduction in viral titer at 14.2 uM after 24 hrs by immunofluorescent assay; format: functional; outline: as §1
Influenza A virus [11] = experiment: Antiviral activity against Influenza A virus (A/Mexico/4604/2009(H1N1)) infected in MDCK cells from ATCC assessed as log reduction in viral titer at 42.7 uM after 24 hrs by immunofluorescent assay; format: functional; outline: as §1
Influenza A virus [12] = experiment: Antiviral activity against Influenza A virus (A/Illinois/10/2009(H1N1)) infected in MDCK cells from Mill Hill assessed as log reduction in viral titer at 14.2 uM after 24 hrs by immunofluorescent assay; format: functional; outline: as §1
Influenza A virus [13] = experiment: Antiviral activity against Influenza A virus (A/Washington/29/2009(H1N1)) infected in MDCK cells from Mill Hill assessed as log reduction in viral titer at 128 uM after 24 hrs by immunofluorescent assay; format: functional; outline: as §1
Influenza A virus [14] = experiment: Antiviral activity against Influenza A virus (A/Illinois/10/2009(H1N1)) infected in MDCK cells from Mill Hill assessed as log reduction in viral titer at 128 uM after 24 hrs by immunofluorescent assay; format: functional; outline: as §1
Influenza A virus [15] = experiment: Antiviral activity against Influenza A virus (A/Illinois/10/2009(H1N1)) infected in MDCK cells from ATCC assessed as log reduction in viral titer at 128 uM after 24 hrs by immunofluorescent assay; format: functional; outline: as §1
Influenza A virus [16] = experiment: Antiviral activity against Influenza A virus (A/Mexico/4604/2009(H1N1)) infected in MDCK cells from Mill Hill assessed as log reduction in viral titer at 128 uM after 24 hrs by immunofluorescent assay; format: functional; outline: as §1
Influenza A virus [17] = experiment: Antiviral activity against Influenza A virus (A/Mexico/4604/2009(H1N1)) infected in MDCK cells from Mill Hill assessed as log reduction in viral titer at 1.6 uM after 24 hrs by immunofluorescent assay; format: functional; outline: as §1
Influenza A virus [18] = experiment: Antiviral activity against Influenza A virus (A/Mexico/4604/2009(H1N1)) infected in MDCK cells from Mill Hill assessed as inhibition of viral replication after 3 days by microscopic analysis using crystal violet stain; format: functional
Influenza A virus [19] = experiment: Antiviral activity against sInfluenza A virus (A/California/04/2009(H1N1)) infected in MDCK cells from Mill Hill assessed as log reduction in viral titer at 42.7 uM after 24 hrs by immunofluorescent assay; format: functional; outline: as §2
Influenza A virus [20] = experiment: microbe, parasite or virus in culture; conditions: MDCK, 72 h; remark: listed apart in the source
Influenza A virus [21] = experiment: Antiviral activity against Influenza A virus (A/Mexico/4604/2009(H1N1)) infected in MDCK cells from ATCC assessed as log reduction in viral titer at 4.7 uM after 24 hrs by immunofluorescent assay; format: functional; outline: as §1
Influenza A virus [22] = experiment: Antiviral activity against Influenza A virus (A/Mexico/4604/2009(H1N1)) infected in MDCK cells from ATCC assessed as log reduction in viral titer at 14.2 uM after 24 hrs by immunofluorescent assay; format: functional; outline: as §1
Influenza A virus [23] = experiment: Antiviral activity against Influenza A virus (A/California/04/2009(H1N1)) infected in MDCK cells from Mill Hill assessed as log reduction in viral titer at 128 uM after 24 hrs by immunofluorescent assay; format: functional; outline: as §1
Influenza A virus [24] = experiment: Antiviral activity against Influenza A virus (A/California/04/2009(H1N1)) infected in MDCK cells from ATCC assessed as inhibition of viral replication after 3 days by microscopic analysis using crystal violet stain; format: functional
Outline: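 Confluent MDCK-ATCC monolayers infected with virus diluted to give 15–45 plaques/well. Adsorption 1 h at 37°C without drug, then washed. Overlaid with 0.8% agarose in MEM containing drug plus TPCK-trypsin: 3 μg/ml for seasonal viruses, 2 μg/ml for 2009 A(H1N1). Incubated 3 days at 37°C, 5% CO2. Ethanol-fixed, crystal violet-stained, plaques counted. EC50 by curve fit; duplicates on three occasions, mean ± SD.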

Influenza A virus [25] = experiment: Antiviral activity against sInfluenza A virus (A/Washington/29/2009(H1N1)) infected in MDCK cells from ATCC assessed as log reduction in viral titer at 4.7 uM after 24 hrs by immunofluorescent assay; format: functional, Influenza A virus (A/Washington/29/2009(H1N1)); outline: as §2

NC(=O)c1nc(F)cnc1O [FAVIPIRAVIR]
log10FFU (Influenza A virus [1]): 4.1 | log10FFU (Influenza A virus [2]): 2.7 | log10FFU (Influenza A virus [3]): <1 | log10FFU (Influenza A virus [4]): 1.8 | log10FFU (Influenza A virus [5]): 3.8 | EC50 (Influenza A virus [6]): 380 nM | log10FFU (Influenza A virus [7]): 4.4 | EC50 (Influenza A virus [8]): 830 nM | log10FFU (Influenza A virus [9]): 3.1 | log10FFU (Influenza A virus [10]): 4.6 | log10FFU (Influenza A virus [11]): 1.8 | log10FFU (Influenza A virus [12]): 1.8 | log10FFU (Influenza A virus [13]): <1 | log10FFU (Influenza A virus [14]): <1 | log10FFU (Influenza A virus [15]): <1 | log10FFU (Influenza A virus [16]): <1 | log10FFU (Influenza A virus [17]): 6.2 | log10FFU (Influenza A virus [18]): 36.16 | log10FFU (Influenza A virus [19]): <1 | EC50 (Influenza A virus [20]): 960 nM | log10FFU (Influenza A virus [21]): 3.5 | log10FFU (Influenza A virus [22]): 2.4 | log10FFU (Influenza A virus [23]): <1 | log10FFU (Influenza A virus [24]): 0.48 | log10FFU (Influenza A virus [25]): 3.9
